Tests used:
[1] = tested on: Human immunodeficiency virus 1; experiment: microbe, parasite or virus in culture; type: functional, organism-based; conditions: Human immunodeficiency virus 1, NL432
[2] = tested on: Human immunodeficiency virus 1; experiment: Antiviral activity against HIV1 3B in presence of 10% fetal calf serum; type: functional, organism-based; conditions: Human immunodeficiency virus 1, 3B
[3] = Selectivity index, ratio of CC50 for human MT4 cells to EC50 for HIV1 3B
[4] = tested on: Human immunodeficiency virus 1; experiment: Antiviral activity against HIV1 3B in presence of 10% fetal calf serum and alpha1 acid glycoprotein; type: functional, organism-based; conditions: Human immunodeficiency virus 1, 3B
[5] = tested on: Human immunodeficiency virus 1; experiment: Antiviral activity against wild type HIV1 NL432; type: functional, organism-based; conditions: Human immunodeficiency virus 1, NL432
[6] = tested on: Human immunodeficiency virus 1; experiment: Antiviral activity against nelfinavir-resistant HIV1 NL432; type: functional, organism-based; conditions: Human immunodeficiency virus 1, NL432
[7] = Cytotoxicity against human MT4 cells by MTT assay; type: cell-based
[8] = tested on: Human immunodeficiency virus 1; experiment: Ratio of EC50 for nelfinavir-resistant HIV1 NL432 to EC50 for wild-type HIV1 NL432; type: functional
[9] = tested on: Human immunodeficiency virus 1; experiment: Antiviral activity against HIV1 3B in human MT4 cells assessed as inhibition of viral-induced cytopathic effect by MTT method; type: functional, organism-based; conditions: Human immunodeficiency virus 1, 3B
[10] = tested on: Human immunodeficiency virus 1; experiment: microbe, parasite or virus in culture; type: functional, organism-based; conditions: Human immunodeficiency virus 1, NL432; remark: listed apart in the source
[11] = molecular target: Protease (Human immunodeficiency virus 1) (UniProt Q9YQ12); conditions: at 1 nM
Sequence of Protease (Human immunodeficiency virus 1) (Q9YQ12 as listed by the source): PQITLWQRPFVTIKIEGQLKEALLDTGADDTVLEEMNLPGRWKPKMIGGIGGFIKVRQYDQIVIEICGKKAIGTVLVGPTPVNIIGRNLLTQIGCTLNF

Protease = Protease (Human immunodeficiency virus 1, UniProt Q9YQ12); experiment: Inhibition of HIV1 protease
Sequence of Protease (Q9YQ12 whole entry): as the sequence (Q9YQ12 as listed by the source) above
How it was run: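 HIV-1 protease (2 µg/mL stock in pH 5.5 acetate buffer) was mixed with test compound (10 nM solution in DMSO) in MES-NaOH buffer, pH 5.5, containing DTT, EDTA and NaCl. The mixture was preincubated 5 min at 37 °C, then started with substrate H-Lys-Ala-Arg-Val-Tyr*Phe(p-NO₂)-Glu-Ala-Nle-NH₂. After 60 min at 37 °C, the reaction was stopped with 1N HCl.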

IC50 (Protease) | SMILES | EC50 [1] | EC50 [2] | selectivity ratio ([3]; MT4 cells) | EC50 [4] | EC50 [5] | EC50 [6] | CC50 [7] | Ratio EC50 [8] | EC50 [9] | EC50 [10] | inhibition [11] | selectivity ratio ([3]; mt4)
– | CC(=O)N[C@H](CSCc1ccccc1)C(=O)N[C@@H](Cc1ccccc1)[C@H](O)C(=O)N1CSC(C)(C)[C@H]1C(=O)NCc1ccccc1C | 21 nM | 16 nM | 1000 | 96 nM | 18 nM | 5.9 nM | 15000 nM | 0.33 | 15 nM | 40 nM | 81% | –
– | CC(=O)N[C@H](CSCc1ccc(C)cc1)C(=O)N[C@@H](Cc1ccccc1)[C@H](O)C(=O)N1CSC(C)(C)[C@H]1C(=O)NCc1ccccc1C | 27 nM | 12 nM | 730 | 84 nM | 22 nM | 3.6 nM | 8800 nM | 0.16 | 12 nM | 41 nM | 76% | –
– | COc1ccc(CS(=O)(=O)C[C@@H](NC(C)=O)C(=O)N[C@@H](Cc2ccccc2)[C@H](O)C(=O)N2CSC(C)(C)[C@H]2C(=O)NCc2ccccc2C)cc1 | – | – | > 260 | – | – | – | – | – | – | – | 59% | –
– | CC(=O)N[C@H](CCc1ccccc1)C(=O)N[C@@H](Cc1ccccc1)[C@H](O)C(=O)N1CSC(C)(C)[C@H]1C(=O)NCc1ccccc1C | 132 nM | 25 nM | > 610 | 155 nM | 78 nM | 18 nM | > 31000 nM | 0.23 | 51 nM | 101 nM | 45% | –
– | Cc1ccccc1CNC(=O)[C@H]1N(C(=O)[C@@H](O)[C@H](Cc2ccccc2)NC(=O)[C@@H](CSc2ccc3ccccc3n2)NS(C)(=O)=O)CSC1(C)C | – | – | 50 | – | – | – | 8500 nM | – | 169 nM | – | 28% | –
– | CC(=O)N[C@H](CS(=O)(=O)Cc1ccc(C)cc1)C(=O)N[C@@H](Cc1ccccc1)[C@H](O)C(=O)N1CSC(C)(C)[C@H]1C(=O)NCc1ccccc1C | – | – | > 340 | – | – | – | > 28000 nM | – | 82 nM | – | 53% | –
0.09 nM | Cc1ccccc1CNC(=O)[C@H]1N(C(=O)[C@@H](O)[C@H](Cc2ccccc2)NC(=O)[C@@H](CS(=O)(=O)c2ccc3ccccc3c2)NS(C)(=O)=O)CSC1(C)C | – | – | 230 | – | – | – | 19000 nM | – | 81 nM | – | 98% | –
– | Cc1ccc(CSC[C@@H](NS(C)(=O)=O)C(=O)N[C@@H](Cc2ccccc2)[C@H](O)C(=O)N2CSC(C)(C)[C@H]2C(=O)NCc2ccccc2C)cc1 | 43 nM | 14 nM | 520 | 110 nM | 17 nM | 1.5 nM | 8900 nM | 0.09 | 17 nM | 58 nM | 58% | –
– | CC(C)c1nc(CN(C)C(=O)N[C@H](C(=O)N[C@@H](Cc2ccccc2)C[C@H](O)[C@H](Cc2ccccc2)NC(=O)OCc2cncs2)C(C)C)cs1 [RITONAVIR] | – | 24 nM | – | 422 nM | – | – | – | – | – | – | 90% | –
– | CSC[C@H](NC(=O)COc1cccc2cnccc12)C(=O)N[C@@H](Cc1ccccc1)[C@H](O)C(=O)N1CSC[C@H]1C(=O)NC(C)(C)C | 237 nM | – | – | 529 nM | 36 nM | 84 nM | – | 2.3 | – | 201 nM | 40% | > 1400
– | COc1ccc(CS(=O)(=O)C[C@@H](NS(C)(=O)=O)C(=O)N[C@@H](Cc2ccccc2)[C@H](O)C(=O)N2CSC(C)(C)[C@H]2C(=O)NCc2ccccc2C)cc1 | – | – | > 130 | – | – | – | > 26000 nM | – | 203 nM | – | 66% | –
– | CC(=O)N[C@H](CSc1ccc2ccccc2n1)C(=O)N[C@@H](Cc1ccccc1)[C@H](O)C(=O)N1CSC(C)(C)[C@H]1C(=O)NCc1ccccc1C | – | – | 64 | – | – | – | 9700 nM | – | 151 nM | – | 27% | –
– | Cc1ccccc1CNC(=O)[C@H]1N(C(=O)[C@@H](O)[C@H](Cc2ccccc2)NC(=O)[C@@H](CS(=O)(=O)Cc2ccccc2)NS(C)(=O)=O)CSC1(C)C | – | – | > 120 | – | – | – | > 27000 nM | – | 219 nM | – | 66% | –
– | Cc1ccccc1CNC(=O)[C@H]1N(C(=O)[C@@H](O)[C@H](Cc2ccccc2)NC(=O)[C@@H](CSc2cccc3ccccc23)NS(C)(=O)=O)CSC1(C)C | 13 nM | 4 nM | 690 | 347 nM | 9.3 nM | 0.67 nM | 4400 nM | 0.07 | 6.4 nM | 17 nM | 74% | –
– | CC(=O)N[C@H](CSc1ccc2ccccc2c1)C(=O)N[C@@H](Cc1ccccc1)[C@H](O)C(=O)N1CSC(C)(C)[C@H]1C(=O)NCc1ccccc1C | 32 nM | 14 nM | 460 | 95 nM | 17 nM | 7.2 nM | 8300 nM | 0.42 | 18 nM | 65 nM | 53% | –
– | Cc1ccc(CS(=O)(=O)C[C@@H](NS(C)(=O)=O)C(=O)N[C@@H](Cc2ccccc2)[C@H](O)C(=O)N2CSC(C)(C)[C@H]2C(=O)NCc2ccccc2C)cc1 | – | – | > 210 | – | – | – | > 26000 nM | – | 125 nM | – | 52% | –
– | Cc1ccccc1CNC(=O)[C@H]1N(C(=O)[C@@H](O)[C@H](Cc2ccccc2)NC(=O)[C@@H](CS(=O)(=O)c2ccc(F)cc2)NS(C)(=O)=O)CSC1(C)C | – | – | > 130 | – | – | – | > 27000 nM | – | 212 nM | – | 94% | –
– | Cc1ccccc1CNC(=O)[C@H]1N(C(=O)[C@@H](O)[C@H](Cc2ccccc2)NC(=O)[C@@H](CSc2ccc3ccccc3c2)NS(C)(=O)=O)CSC1(C)C | 23 nM | 8 nM | 470 | 88 nM | 17 nM | 0.8 nM | 6100 nM | 0.05 | 13 nM | 31 nM | 67% | –
– | Cc1ccccc1CNC(=O)[C@H]1N(C(=O)[C@@H](O)[C@H](Cc2ccccc2)NC(=O)[C@@H](CSCc2ccccc2)NS(C)(=O)=O)CSC1(C)C | 55 nM | 18 nM | 580 | 88 nM | 20 nM | 1.8 nM | 9800 nM | 0.09 | 17 nM | 63 nM | 66% | –
0.27 nM | CC(=O)N[C@H](CS(=O)(=O)c1ccc(F)cc1)C(=O)N[C@@H](Cc1ccccc1)[C@H](O)C(=O)N1CSC(C)(C)[C@H]1C(=O)NCc1ccccc1C | – | – | > 270 | – | – | – | > 28000 nM | – | 105 nM | – | 79% | –
0.11 nM | Cc1ccccc1CNC(=O)[C@H]1N(C(=O)[C@@H](O)[C@H](Cc2ccccc2)NC(=O)[C@@H](CS(=O)(=O)c2ccc(Cl)cc2)NS(C)(=O)=O)CSC1(C)C | – | – | – | – | – | – | – | – | – | – | 95% | –
– | Cc1c(O)cccc1C(=O)N[C@@H](CSc1ccccc1)[C@H](O)CN1C[C@H]2CCCC[C@H]2C[C@H]1C(=O)NC(C)(C)C | – | 21 nM | 690 | 606 nM | – | – | – | 12 | – | – | 29% | –
– | CC(=O)N[C@H](CSc1cccc2ccccc12)C(=O)N[C@@H](Cc1ccccc1)[C@H](O)C(=O)N1CSC(C)(C)[C@H]1C(=O)NCc1ccccc1C | 52 nM | 14 nM | 470 | 401 nM | 20 nM | 6.3 nM | 8000 nM | 0.32 | 17 nM | 70 nM | 68% | –
– | CC(=O)N[C@H](CS(=O)(=O)c1ccc2ccccc2n1)C(=O)N[C@@H](Cc1ccccc1)[C@H](O)C(=O)N1CSC(C)(C)[C@H]1C(=O)NCc1ccccc1C | – | – | > 290 | – | – | – | > 27000 nM | – | 94 nM | – | 85% | –
– | Cc1ccccc1CNC(=O)[C@H]1N(C(=O)[C@@H](O)[C@H](Cc2ccccc2)NC(=O)[C@@H](CCc2ccccc2)NS(C)(=O)=O)CSC1(C)C | – | – | 190 | – | – | – | 11000 nM | – | 59 nM | – | 55% | –
– | CC(=O)N[C@H](CS(=O)(=O)Cc1ccccc1)C(=O)N[C@@H](Cc1ccccc1)[C@H](O)C(=O)N1CSC(C)(C)[C@H]1C(=O)NCc1ccccc1C | – | – | > 240 | – | – | – | > 28000 nM | – | 117 nM | – | 47% | –
– | Cc1ccccc1CNC(=O)[C@H]1N(C(=O)[C@@H](O)[C@H](Cc2ccccc2)NC(=O)[C@@H](CS(=O)(=O)c2ccc3ccccc3n2)NS(C)(=O)=O)CSC1(C)C | – | – | > 55 | – | – | – | > 26000 nM | – | 473 nM | – | 91% | –

SMILES | IC50 (Protease) | EC50 [1] | EC50 [2] | selectivity ratio ([3]; MT4 cells) | EC50 [4] | EC50 [5] | EC50 [6] | CC50 [7] | Ratio EC50 [8] | EC50 [9] | EC50 [10] | inhibition [11] | selectivity ratio ([3]; mt4)
CC(=O)N[C@H](CS(=O)(=O)c1ccc2ccccc2c1)C(=O)N[C@@H](Cc1ccccc1)[C@H](O)C(=O)N1CSC(C)(C)[C@H]1C(=O)NCc1ccccc1C | 0.086 nM | – | – | 570 | – | – | – | 16000 nM | – | 28 nM | – | 96% | –
CC(=O)N[C@H](CS(=O)(=O)c1cccc2ccccc12)C(=O)N[C@@H](Cc1ccccc1)[C@H](O)C(=O)N1CSC(C)(C)[C@H]1C(=O)NCc1ccccc1C | 0.09 nM | – | – | 400 | – | – | – | 16000 nM | – | 40 nM | – | 97% | –

Source: ChEMBL document CHEMBL1150285, “Combination of non-natural D-amino acid derivatives and allophenylnorstatine-dimethylthioproline scaffold in HIV protease inhibitors have high efficacy in mutant HIV” (J Med Chem, 2008)
